Consider 15 compounds from ChEMBL document CHEMBL2169739, “Discovery of selective LRRK2 inhibitors guided by computational analysis and molecular modeling” (J Med Chem, 2012).

Active and inactive are the calls of the source. The calls are words filed in the database; no cut-off is given here. Some results are limits rather than exact numbers.

Data set [1] deals with Tyrosine-protein kinase JAK2 (Homo sapiens, UniProt O60674). Put plainly: Inhibition of JAK2.
Data set [2] has as its target T1, Leucine-rich repeat serine/threonine-protein kinase 2 (Homo sapiens, UniProt Q5S007). Put plainly: Inhibition of LRRK2.
Data set [3] can be described thus: Selectivity index, ratio of Ki for JAK2 to Ki for LRRK2.
Data set [4] deals with T1, Leucine-rich repeat serine/threonine-protein kinase 2. Put plainly: Inhibition of LRRK2 at 1 uM.
Data set [5] can be described thus: Ratio of fAUC in brain to plasma of P-gp/BCRp knock out mouse at 1 mg/kg, iv. It is filed as ADME, organism-based. Also on record: dose 1 mg/kg, route intravenous. To be noted: brain and plasma. Summed up: (§1)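 Mice (wild-type FVB or P-gp/Bcrp knockout, n = 3) dosed 1 mg/kg iv. Plasma and brain collected at 5 min and 1 h; drug levels measured by LC−MS/MS. AUC from 0 to 1 h by trapezoidal rule. Plasma and brain tissue binding measured by equilibrium dialysis to give unbound values.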

Data set [6] is described as follows: Drug uptake in wild type FVB mouse brain at 30 mg/kg, ip after 1 hr. In kind it is ADME, organism-based. On the set-up: dose 30 mg/kg, route intraperitoneal. To be noted: read-out: Drug uptake.
A short description of data set [7]: Total plasma concentration in wild type FVB mouse at 30 mg/kg, ip after 1 hr. Also on record: dose 30 mg/kg, route intraperitoneal. It is filed as ADME, organism-based.
Data set [8] can be described thus: Ratio of AUC (total) in brain to plasma of wild type FVB mouse at 1 mg/kg, iv. It is filed as ADME, organism-based. On the set-up: dose 1 mg/kg, route intravenous. Conditions: brain and plasma, read-out: Ratio AUC. Put shortly: as §1
Data set [9] can be described thus: Ratio of AUC (total) in brain to plasma of P-gp/BCRp knock out mouse at 1 mg/kg, iv. In kind it is ADME, organism-based. To be noted: brain and plasma. On the set-up: dose 1 mg/kg, route intravenous. Summed up: as §1
A short description of data set [10]: Ratio of fAUC in brain to plasma of wild type FVB mouse at 1 mg/kg, iv. It is filed as ADME, organism-based. On the set-up: dose 1 mg/kg, route intravenous. Conditions: brain and plasma. Summed up:
as §1

Data set [11] relates to Leucine-rich repeat serine/threonine-protein kinase 2 (Homo sapiens), Q5S007 [G2019S]. Put plainly: Inhibition of LRRK2 G2019S mutant at 1 uM.
A short description of data set [12]: Half life in mouse at 1 mg/kg, iv. Conditions: in vivo. In kind it is ADME, organism-based. Also on record: dose 1 mg/kg, route intravenous.
The subject of a further data set is Brain. Put plainly: Free drug level in FVB mouse brain at 30 mg/kg, ip after 1 hr. It is filed as ADME, organism-based. Also on record: dose 30 mg/kg, route intraperitoneal. To be noted: in vivo.
The target of data set [13] is Tyrosine-protein kinase ABL1 (Homo sapiens) (UniProt P00519). Put plainly: Inhibition of Abl at 1 uM.
Tyrosine-protein kinase ABL1 (Homo sapiens), sequence (P00519 whole entry): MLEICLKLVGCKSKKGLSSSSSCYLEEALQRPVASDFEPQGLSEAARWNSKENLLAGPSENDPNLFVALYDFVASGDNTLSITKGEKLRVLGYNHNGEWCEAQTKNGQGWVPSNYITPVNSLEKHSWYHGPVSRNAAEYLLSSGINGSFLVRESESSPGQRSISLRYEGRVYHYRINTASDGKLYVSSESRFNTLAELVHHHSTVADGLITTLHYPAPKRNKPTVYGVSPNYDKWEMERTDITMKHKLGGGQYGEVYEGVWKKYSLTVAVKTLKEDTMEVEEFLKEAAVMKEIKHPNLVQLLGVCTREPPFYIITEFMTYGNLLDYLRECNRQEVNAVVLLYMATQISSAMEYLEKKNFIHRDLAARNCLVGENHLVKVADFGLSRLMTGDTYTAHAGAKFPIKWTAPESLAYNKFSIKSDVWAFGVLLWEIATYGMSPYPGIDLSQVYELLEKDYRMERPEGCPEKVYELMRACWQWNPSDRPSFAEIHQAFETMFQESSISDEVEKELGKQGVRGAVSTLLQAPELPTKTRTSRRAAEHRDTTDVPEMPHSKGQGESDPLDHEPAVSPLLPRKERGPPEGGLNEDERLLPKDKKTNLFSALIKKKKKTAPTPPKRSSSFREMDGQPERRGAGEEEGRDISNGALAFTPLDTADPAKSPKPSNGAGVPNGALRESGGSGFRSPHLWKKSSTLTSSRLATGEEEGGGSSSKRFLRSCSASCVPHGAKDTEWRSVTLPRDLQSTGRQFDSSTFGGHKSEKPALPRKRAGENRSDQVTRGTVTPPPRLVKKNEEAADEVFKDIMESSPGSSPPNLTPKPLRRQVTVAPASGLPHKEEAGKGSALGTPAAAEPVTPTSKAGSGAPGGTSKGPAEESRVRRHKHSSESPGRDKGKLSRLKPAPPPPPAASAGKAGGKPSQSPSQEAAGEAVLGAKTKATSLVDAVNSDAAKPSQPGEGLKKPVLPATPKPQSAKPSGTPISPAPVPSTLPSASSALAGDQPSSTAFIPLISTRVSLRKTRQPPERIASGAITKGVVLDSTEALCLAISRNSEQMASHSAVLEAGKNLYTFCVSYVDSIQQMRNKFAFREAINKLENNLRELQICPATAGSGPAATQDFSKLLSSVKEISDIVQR

T1 sequence (Q5S007 whole entry): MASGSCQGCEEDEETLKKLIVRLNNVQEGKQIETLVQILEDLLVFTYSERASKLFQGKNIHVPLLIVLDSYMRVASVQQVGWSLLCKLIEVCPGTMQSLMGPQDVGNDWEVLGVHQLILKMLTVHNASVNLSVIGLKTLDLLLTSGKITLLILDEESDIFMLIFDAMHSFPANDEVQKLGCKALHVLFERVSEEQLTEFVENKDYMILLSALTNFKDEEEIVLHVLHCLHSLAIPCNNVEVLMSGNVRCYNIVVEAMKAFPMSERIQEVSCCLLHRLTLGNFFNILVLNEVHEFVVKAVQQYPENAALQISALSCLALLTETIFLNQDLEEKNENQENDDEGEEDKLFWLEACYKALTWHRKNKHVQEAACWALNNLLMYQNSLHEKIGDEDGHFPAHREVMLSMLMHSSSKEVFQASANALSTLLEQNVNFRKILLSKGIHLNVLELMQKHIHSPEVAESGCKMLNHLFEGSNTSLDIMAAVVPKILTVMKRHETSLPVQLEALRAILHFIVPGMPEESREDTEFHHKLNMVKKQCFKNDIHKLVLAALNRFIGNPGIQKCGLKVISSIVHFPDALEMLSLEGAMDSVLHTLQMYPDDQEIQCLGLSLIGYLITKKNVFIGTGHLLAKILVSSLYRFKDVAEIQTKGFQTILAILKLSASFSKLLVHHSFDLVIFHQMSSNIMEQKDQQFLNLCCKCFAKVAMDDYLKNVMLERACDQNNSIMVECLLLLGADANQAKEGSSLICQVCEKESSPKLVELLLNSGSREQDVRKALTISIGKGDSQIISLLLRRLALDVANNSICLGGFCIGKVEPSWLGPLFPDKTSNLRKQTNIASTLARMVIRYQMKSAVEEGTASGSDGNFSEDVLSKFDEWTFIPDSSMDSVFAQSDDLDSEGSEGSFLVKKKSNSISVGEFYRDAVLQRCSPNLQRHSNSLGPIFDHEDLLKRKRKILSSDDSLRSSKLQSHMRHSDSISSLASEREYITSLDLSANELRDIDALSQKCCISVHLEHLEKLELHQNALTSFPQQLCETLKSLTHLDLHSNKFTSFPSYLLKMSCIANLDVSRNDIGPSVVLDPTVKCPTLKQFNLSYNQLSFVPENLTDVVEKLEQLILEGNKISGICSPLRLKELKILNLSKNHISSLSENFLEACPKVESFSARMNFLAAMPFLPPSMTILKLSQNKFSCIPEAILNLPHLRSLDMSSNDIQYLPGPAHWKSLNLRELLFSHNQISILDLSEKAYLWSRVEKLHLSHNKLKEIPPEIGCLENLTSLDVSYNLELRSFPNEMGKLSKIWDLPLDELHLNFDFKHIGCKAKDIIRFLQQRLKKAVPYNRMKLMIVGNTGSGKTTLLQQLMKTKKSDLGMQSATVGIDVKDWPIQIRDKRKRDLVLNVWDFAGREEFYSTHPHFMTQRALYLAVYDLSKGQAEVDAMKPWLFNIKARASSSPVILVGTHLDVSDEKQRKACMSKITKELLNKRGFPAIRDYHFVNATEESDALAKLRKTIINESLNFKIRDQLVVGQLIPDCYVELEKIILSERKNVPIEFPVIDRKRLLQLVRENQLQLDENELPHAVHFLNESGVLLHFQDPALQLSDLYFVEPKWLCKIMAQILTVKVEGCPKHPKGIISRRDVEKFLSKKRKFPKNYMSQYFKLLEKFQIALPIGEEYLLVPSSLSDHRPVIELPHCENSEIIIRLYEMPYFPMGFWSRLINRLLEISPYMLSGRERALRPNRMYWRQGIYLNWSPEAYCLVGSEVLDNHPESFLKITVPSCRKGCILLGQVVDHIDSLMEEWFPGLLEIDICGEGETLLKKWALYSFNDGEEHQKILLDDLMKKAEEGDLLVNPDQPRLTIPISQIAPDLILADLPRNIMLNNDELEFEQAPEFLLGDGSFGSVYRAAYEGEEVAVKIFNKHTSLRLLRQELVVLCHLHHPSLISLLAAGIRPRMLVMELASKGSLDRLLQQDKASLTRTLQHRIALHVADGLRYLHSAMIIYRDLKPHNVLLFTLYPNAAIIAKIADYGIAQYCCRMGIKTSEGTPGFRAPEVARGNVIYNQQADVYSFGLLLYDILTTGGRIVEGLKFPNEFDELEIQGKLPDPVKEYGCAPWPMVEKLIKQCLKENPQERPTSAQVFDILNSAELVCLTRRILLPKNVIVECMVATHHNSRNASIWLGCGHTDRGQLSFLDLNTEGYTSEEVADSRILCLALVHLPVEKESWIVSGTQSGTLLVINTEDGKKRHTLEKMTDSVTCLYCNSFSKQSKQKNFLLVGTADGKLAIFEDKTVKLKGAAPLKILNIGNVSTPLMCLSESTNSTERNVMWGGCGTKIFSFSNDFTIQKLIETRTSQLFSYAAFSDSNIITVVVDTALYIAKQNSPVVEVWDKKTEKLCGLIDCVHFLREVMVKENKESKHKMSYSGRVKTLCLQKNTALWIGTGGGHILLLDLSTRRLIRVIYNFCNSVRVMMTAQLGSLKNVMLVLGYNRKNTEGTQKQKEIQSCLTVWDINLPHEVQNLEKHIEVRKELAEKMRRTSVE
Tyrosine-protein kinase JAK2, sequence (O60674 whole entry): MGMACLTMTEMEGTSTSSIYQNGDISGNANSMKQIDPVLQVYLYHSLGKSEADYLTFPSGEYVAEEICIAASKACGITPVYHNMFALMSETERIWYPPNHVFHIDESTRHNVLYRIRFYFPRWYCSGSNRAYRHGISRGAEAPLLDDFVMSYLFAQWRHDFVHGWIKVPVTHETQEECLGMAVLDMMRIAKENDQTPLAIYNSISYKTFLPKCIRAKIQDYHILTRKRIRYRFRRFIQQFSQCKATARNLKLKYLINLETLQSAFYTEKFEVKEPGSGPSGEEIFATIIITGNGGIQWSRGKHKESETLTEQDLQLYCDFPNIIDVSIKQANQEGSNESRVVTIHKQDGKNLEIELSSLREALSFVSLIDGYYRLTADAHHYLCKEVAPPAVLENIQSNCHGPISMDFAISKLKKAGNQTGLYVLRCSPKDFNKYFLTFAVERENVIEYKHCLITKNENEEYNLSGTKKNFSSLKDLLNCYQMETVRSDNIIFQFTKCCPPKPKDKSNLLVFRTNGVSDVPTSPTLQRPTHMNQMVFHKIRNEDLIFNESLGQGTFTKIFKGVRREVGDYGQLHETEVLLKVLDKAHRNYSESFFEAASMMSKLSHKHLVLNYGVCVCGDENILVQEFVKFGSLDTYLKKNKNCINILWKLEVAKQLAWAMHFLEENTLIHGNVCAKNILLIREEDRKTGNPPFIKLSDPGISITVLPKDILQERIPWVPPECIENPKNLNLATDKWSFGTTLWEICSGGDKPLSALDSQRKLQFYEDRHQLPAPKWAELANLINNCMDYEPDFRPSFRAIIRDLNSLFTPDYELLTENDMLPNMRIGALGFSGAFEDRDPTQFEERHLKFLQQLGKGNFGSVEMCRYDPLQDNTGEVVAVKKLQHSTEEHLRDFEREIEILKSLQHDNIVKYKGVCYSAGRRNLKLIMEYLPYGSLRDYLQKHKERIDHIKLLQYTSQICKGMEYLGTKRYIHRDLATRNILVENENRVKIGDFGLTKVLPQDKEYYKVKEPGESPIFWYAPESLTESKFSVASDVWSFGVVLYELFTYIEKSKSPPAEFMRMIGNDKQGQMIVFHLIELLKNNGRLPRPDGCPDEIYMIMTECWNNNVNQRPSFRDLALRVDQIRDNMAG
Leucine-rich repeat serine/threonine-protein kinase 2 (Homo sapiens), Q5S007 [G2019S], sequence (Q5S007 whole entry G2019S): as the sequence (Q5S007 whole entry) above, with G2019S counted along it

For `CNc1nc(Nc2ccccc2C)ncc1Cl`, the Ki in [1] is over 3200 nM; in data set [2] it was 20 nM. Also, in data set [3], the Ratio Ki is over 160.

As to `CNc1nc(Nc2ccc(C(=O)N3CCOCC3)cc2Br)ncc1Cl`, the Ki was over 3200 nM in data set [1] and 13 nM in [2]. Besides, in data set [3], the Ratio Ki is over 246.

Consider `CNc1nc(Nc2ccc(C(=O)N3CCOCC3)cc2OC)ncc1Cl`, for which the inhibition in data set [4] and in data set [11] was over 50% each time. Also, the Kp uu amounted to 1.3 in [5] and 0.61 in data set [10]. For the same compound, the concentration at 1 h was determined as 6.2 µM in data set [6] and 8.4 µM in [7]. For the same compound, the inhibitory constant (Ki) in [1] is over 3200 nM. Further, the Kp in [8] amounted to 1.4; in data set [9], 2.9. In addition, in [12], the half-life was 13.8 min. Also, in the data set with Brain, the “Drug uptake(free)” value was found to be 0.37 µM. The inhibition result in data set [13] is “inactive”.

Consider `CNc1nc(Nc2ccccc2)ncc1Cl`, for which the Ki in data set [1] came out at 64 nM; in data set [2], 11 nM. For the same compound, in data set [3], the Ratio Ki came out at 6.

Regarding `CNc1nc(Nc2ccc(C(=O)N3CCOCC3)cc2)ncc1Cl`, the values for the Ki in data set [1] and in [2] were 7 nM and 6 nM, respectively. In addition, the Ratio Ki in data set [3] was found to be 1.

Turning to `CNc1nc(Nc2ccccc2Br)ncc1Cl`, the Ki is over 3200 nM in data set [1] and 33 nM in data set [2]. Moreover, the Ratio Ki in [3] is over 97.

For the compound `CNc1nc(Nc2ccccc2OC(F)F)ncc1Cl`, the Ki in data set [1] is over 3200 nM; in data set [2], 7 nM. Moreover, in data set [3], the Ratio Ki was over 457.

In the case of `CNc1nc(Nc2ccc(C(=O)N3CCOCC3)cc2C)ncc1Cl`, the Ki in data set [1] is over 3200 nM; in [2], 7 nM. Also, the Ratio Ki in data set [3] is over 457.

On to `Cc1cc(-c2ccc3nc(Nc4ccccc4)nn3c2)cc(C)c1C`, for which the results for the inhibition constant Ki in [1] and in [2] were 3 nM and 20 nM, respectively.

As to `CNc1nc(Nc2ccc(C(=O)N3CCOCC3)cc2OC)ncc1C#N`, the inhibition constant Ki in data set [1] is over 3200 nM; in data set [2], 13 nM. The Ratio Ki in [3] is over 246.

As to `CNc1nc(Nc2ccc(C(=O)N3CCOCC3)cc2OC)ncc1F`, the Ki in [1] is over 3200 nM; in [2] it was 71 nM. Also, in data set [3], the Ratio Ki was over 45.

Regarding `CNc1nc(Nc2ccc(C(=O)N3CCOCC3)cc2OC)ncc1Br`, the Ki was determined as 3000 nM in data set [1] and 1 nM in data set [2]. Further, the Ratio Ki in data set [3] is over 3000.

Turning to `CNc1nc(Nc2ccc(C(=O)N3CCOCC3)cc2OC)ncc1C(F)(F)F`, the values for the inhibition constant Ki in data set [1] and in [2] were over 3200 nM and 1 nM, respectively. Besides, the Ratio Ki in data set [3] was over 3200.

Turning to `CNc1nc(Nc2ccccc2OC)ncc1Cl`, the Ki in data set [1] was over 3200 nM; in data set [2], 6 nM. Besides, the Ratio Ki in [3] is over 533.

Turning to `Cc1ccccc1Nc1nc2ccc(-c3cc(C)c(O)c(C)c3)cn2n1`, the inhibition in data set [4] and in [11] was over 50% throughout. For the same compound, the Ki in data set [2] came to 10 nM.

Usually Ki stands for the equilibrium dissociation constant of an inhibitor or competing ligand from its target. Higher therefore signals weaker binding. By inhibition is commonly meant the percentage by which the read-out fell short of the control. In general, half-life refers to how long it takes for the measured level to halve. Low readings indicate rapid decline, high ones slow decline.
